Data reported in ChEMBL document CHEMBL3425479, “Discovery, synthesis, and molecular pharmacology of selective positive allosteric modulators of the δ-opioid receptor” (J Med Chem, 2015).
Calls of active or inactive are those of the source. The rule behind the calls is not given here.

Experiments:
[1] = molecular target: T1, Delta-type opioid receptor (Homo sapiens, UniProt P41143); assay: Positive allosteric modulation of human delta opioid receptor-1 expressed in CHO cells assessed as potentiation of leu-enkephalin-induced response after 90 mins by beta-arrestin recruitment assay; assay type: cell-based
[2] = test system: CHO; assay: Selectivity ratio of EC50 for human mu opioid receptor-1 expressed in CHO cells to EC50 for human delta opioid receptor-1 expressed in CHO cells; assay type: cell-based
Outline: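 The δ/μ potency ratio is built from PAM-mode β-arrestin EC50 values in PathHunter CHO-OPRD1 and CHO-OPRM1 cells. […] Incubation was 90 min at room temperature with luminescence read-out.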

[3] = molecular target: T1, Delta-type opioid receptor; assay: Agonist activity at human delta opioid receptor-1 expressed in CHO cells after 90 mins by beta-arrestin recruitment assay; assay type: cell-based
Outline: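 PathHunter CHO cells (OPRD1 or OPRM1) plated overnight at 37 °C in F-12 with 10% FBS and 25 mM HEPES. […] Incubated 90 min at room temperature, then luminescence read 1 h after detection reagent.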

[4] = molecular target: Mu-type opioid receptor (Homo sapiens, UniProt P35372); assay: Positive allosteric modulation of human mu opioid receptor-1 expressed in CHO cells assessed as potentiation of endomorphin 1-induced response after 90 mins by beta-arrestin recruitment assay; assay type: cell-based
[5] = Solubility of the compound in phosphate buffered saline assessed as particulate matter formation at >1 uM by nephelometric analysis; assay type: physicochemical; details: buffer
[6] = Solubility of the compound in HBSS/HEPES/FBS assessed as particulate matter formation at >3 uM by nephelometric analysis; assay type: physicochemical; details: buffer
[7] = test system: CHO; assay: Induction of ERK2 phosphorylation in delta receptor deficient CHO cells; assay type: cell-based; details: Cricetulus griseus
Outline: (§1)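 Parental CHO cells lacking δ receptor, test compound added alone. Cells serum-starved overnight in DMEM, then stimulated at 37 °C. Phospho-ERK1/2 measured in lysates by AlphaScreen SureFire. Basal in serum-free medium was set as 0% and 10% serum response as 100%.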

[8] = test system: CHO; assay: Induction of ERK1 phosphorylation in delta receptor deficient CHO cells; assay type: cell-based; details: Cricetulus griseus; outline: as §1
[9] = test system: CHO; assay: Effect on delta receptor deficient CHO cells assessed as inhibition of cAMP accumulation; assay type: functional, cell-based; details: Cricetulus griseus
Outline: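 Parental CHO cells lacking δ receptor, test compound added alone. Cells in HBSS + 25 mM HEPES + 0.05% BSA, 2000 cells/well, with forskolin at 2 μM final. Incubated 45 min at rt. cAMP measured by TR-FRET (665/615 nm ratio) against a cAMP standard curve run alongside.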

[10] = molecular target: T1, Delta-type opioid receptor; details: CHO
[11] = molecular target: T1, Delta-type opioid receptor; details: CHO; remark: listed apart in the source
[12] = molecular target: T1, Delta-type opioid receptor; details: CHO; remark: listed apart in the source
[13] = molecular target: T1, Delta-type opioid receptor; details: CHO; remark: listed apart in the source
[14] = molecular target: T1, Delta-type opioid receptor; assay: Partial agonist activity at human delta opioid receptor expressed in CHO cells after 1 hr by [35S]GTPgammaS binding assay relative to SNC80; assay type: functional, cell-based
[15] = molecular target: T1, Delta-type opioid receptor; details: CHO; remark: listed apart in the source
[16] = molecular target: T1, Delta-type opioid receptor; details: CHO; remark: listed apart in the source
[17] = molecular target: T1, Delta-type opioid receptor; details: CHO; remark: listed apart in the source
[18] = molecular target: T1, Delta-type opioid receptor; details: CHO; remark: listed apart in the source

T1 sequence (P41143 whole entry): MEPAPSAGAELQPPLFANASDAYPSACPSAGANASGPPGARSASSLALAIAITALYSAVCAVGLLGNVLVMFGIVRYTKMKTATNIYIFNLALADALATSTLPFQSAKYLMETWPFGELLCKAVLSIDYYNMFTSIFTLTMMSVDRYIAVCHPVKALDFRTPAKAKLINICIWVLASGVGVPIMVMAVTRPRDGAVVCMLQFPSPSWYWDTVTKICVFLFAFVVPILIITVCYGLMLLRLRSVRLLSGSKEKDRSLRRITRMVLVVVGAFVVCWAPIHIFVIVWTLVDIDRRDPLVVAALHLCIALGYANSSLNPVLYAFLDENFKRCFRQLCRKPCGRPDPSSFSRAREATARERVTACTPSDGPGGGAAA
Chain of Mu-type opioid receptor (P35372 whole entry): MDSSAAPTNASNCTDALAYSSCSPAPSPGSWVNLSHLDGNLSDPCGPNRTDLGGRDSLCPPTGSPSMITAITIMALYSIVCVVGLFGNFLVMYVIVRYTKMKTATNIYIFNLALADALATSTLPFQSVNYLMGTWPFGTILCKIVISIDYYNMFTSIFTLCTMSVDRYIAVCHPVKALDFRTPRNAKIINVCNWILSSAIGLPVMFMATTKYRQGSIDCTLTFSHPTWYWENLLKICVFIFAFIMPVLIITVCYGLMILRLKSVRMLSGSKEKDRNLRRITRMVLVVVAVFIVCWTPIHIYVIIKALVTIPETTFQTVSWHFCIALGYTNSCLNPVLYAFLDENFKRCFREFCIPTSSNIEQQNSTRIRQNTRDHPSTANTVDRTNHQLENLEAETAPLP

SMILES	EC50 [1]	Ratio EC50 [2]	Activity [3]	EC50 [4]	Emax [4]	further results
CC1(C)CC(=O)C2=C(C1)OC1=C(C(=O)CC(C)(C)C1)C2c1ccc(OCc2ccccc2F)cc1	100 nM	–	–	–	–	–
CC1(C)CC(=O)C2=C(C1)OC1=C(C(=O)CC(C)(C)C1)C2c1ccc(OCc2ccccc2OC(F)F)cc1	200 nM	15	inactive	3000 nM	80%	–
Cc1ccccc1COc1ccc(C2C3=C(CC(C)(C)CC3=O)OC3=C2C(=O)CC(C)(C)C3)cc1	–	–	–	–	–	solubility [5]: Insoluble; solubility [6]: Insoluble; Activity [7]: inactive; Activity [8]: inactive; Activity [9]: inactive
CC1(C)CC(=O)C2=C(C1)OC1=C(C(=O)CC(C)(C)C1)C2c1ccc(OCc2ccccc2)cc1	–	30	inactive	6000 nM	130%	–
CN1CC[C@]2(c3cccc(O)c3)Cc3nc4ccccc4cc3C[C@H]2C1	–	–	–	–	–	log(activity) [10]: 0.67; pKA [11]: 8.4; pKA [12]: 7.6; log(activity) [13]: 0.22; Activity [14]: 84%
CC1(C)CC(=O)C2=C(C1)OC1=C(C(=O)CC(C)(C)C1)C2c1ccc(OCc2ccccc2OC(F)(F)F)cc1	300 nM	7	inactive	2000 nM	111%	–
CC1(C)CC(=O)C2=C(C1)OC1=C(C(=O)CC(C)(C)C1)C2c1ccc(OCc2ccccc2CO)cc1	1000 nM	10	inactive	10000 nM	112%	–
Cc1cccc(COc2ccc(C3C4=C(CC(C)(C)CC4=O)OC4=C3C(=O)CC(C)(C)C4)cc2)c1	200 nM	15	inactive	3000 nM	120%	–
CC1(C)CC(=O)C2=C(C1)OC1=C(C(=O)CC(C)(C)C1)C2c1ccc(OCc2cccc(F)c2)cc1	1000 nM	7	inactive	7000 nM	182%	–
C=CCN1C[C@H](C)N([C@H](c2ccc(C(=O)N(CC)CC)cc2)c2cccc(OC)c2)C[C@H]1C	–	–	–	–	–	log(activity) [10]: 0.56; pKA [11]: 7.7; pKA [12]: 7.7; pKA [15]: 7.7; log(activity) [13]: 1.06; pKA [16]: 6.38; log(activity) [17]: 0.66; log(activity) [18]: 0.86
CC1(C)CC(=O)C2=C(C1)OC1=C(C(=O)CC(C)(C)C1)C2c1ccc(OCc2cccc(Cl)c2Cl)cc1	100 nM	–	–	–	–	–
CC1(C)CC(=O)C2=C(C1)OC1=C(C(=O)CC(C)(C)C1)C2c1ccc(OCc2ccccc2C(F)(F)F)cc1	> 10000 nM	–	inactive	> 10000 nM	> 20%	–
Cc1ccc(COc2ccc(C3C4=C(CC(C)(C)CC4=O)OC4=C3C(=O)CC(C)(C)C4)cc2)cc1	300 nM	13	inactive	4000 nM	65%	–
CC1(C)CC(=O)C2=C(C1)OC1=C(C(=O)CC(C)(C)C1)C2c1ccc(OCc2ccccc2Br)cc1	50 nM	–	–	–	–	solubility [5]: Insoluble; solubility [6]: Insoluble
CC1(C)CC(=O)C2=C(C1)OC1=C(C(=O)CC(C)(C)C1)C2c1ccc(OCc2ccccc2Cl)cc1	300 nM	–	inactive	> 10000 nM	> 100%	–
CC1(C)CC(=O)C2=C(C1)OC1=C(C(=O)CC(C)(C)C1)C2c1ccc(OCc2ccc(F)cc2)cc1	100 nM	–	–	–	–	–
CC1(C)CC(=O)C2=C(C1)OC1=C(C(=O)CC(C)(C)C1)C2c1ccc(OCc2ccccc2S(C)(=O)=O)cc1	900 nM	6	inactive	5000 nM	42%	–
